ChEMBL document CHEMBL3784997 (J Med Chem, 2016)

Tests used:
[1] = biological target: T1, Adenosine receptor A1 (Homo sapiens) (UniProt P30542); test: Displacement of [3H]DPCPX from human Adenosine A1 receptor expressed in CHO cells at 1 uM after 60 mins; format: cell-based
T1 sequence (whole entry): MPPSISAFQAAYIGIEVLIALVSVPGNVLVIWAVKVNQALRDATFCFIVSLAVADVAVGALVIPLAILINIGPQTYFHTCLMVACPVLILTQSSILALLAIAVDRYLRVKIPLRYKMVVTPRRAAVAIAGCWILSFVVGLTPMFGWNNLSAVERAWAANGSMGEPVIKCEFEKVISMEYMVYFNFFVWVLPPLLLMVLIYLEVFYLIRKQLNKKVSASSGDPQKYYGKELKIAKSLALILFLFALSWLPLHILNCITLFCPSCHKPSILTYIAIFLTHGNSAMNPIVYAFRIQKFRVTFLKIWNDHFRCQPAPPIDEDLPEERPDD
Summary of the method: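 Competition binding on membranes from CHO cells expressing human A1, labelled with 2 nM [3H]DPCPX. Non-specific binding was defined with 10 µM R-PIA, and incubation was at 25 °C for 60 min. The value is percent inhibition of specific binding at 1 µM test compound (n = 2, average).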

[2] = biological target: Adenosine receptor A2a (Homo sapiens) (UniProt P29274); test: Displacement of [3H]ZM241385 from human Adenosine A2A receptor expressed in HeLa cells at 1 uM after 30 mins; format: cell-based
Adenosine receptor A2a (Homo sapiens), sequence (P29274 whole entry): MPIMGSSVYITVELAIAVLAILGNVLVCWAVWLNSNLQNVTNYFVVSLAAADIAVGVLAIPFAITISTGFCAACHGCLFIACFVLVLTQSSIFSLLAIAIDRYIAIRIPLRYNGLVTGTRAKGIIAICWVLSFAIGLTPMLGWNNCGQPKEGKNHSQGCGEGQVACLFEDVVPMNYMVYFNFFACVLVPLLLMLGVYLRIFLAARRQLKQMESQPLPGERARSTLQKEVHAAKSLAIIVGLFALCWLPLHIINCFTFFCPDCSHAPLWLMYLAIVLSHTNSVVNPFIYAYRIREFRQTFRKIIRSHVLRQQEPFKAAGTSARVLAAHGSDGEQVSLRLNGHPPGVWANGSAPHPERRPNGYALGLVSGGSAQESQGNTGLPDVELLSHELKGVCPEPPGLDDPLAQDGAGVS
Summary of the method: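 Membranes from HeLa cells expressing human A2A were labelled with 3 nM [3H]ZM241385, with non-specific binding defined by 50 µM NECA, and incubated at 25 °C for 30 min. The value is percent displacement of specific binding at 1 µM test compound (n = 2).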

[3] = biological target: T2, Adenosine receptor A3 (Homo sapiens) (UniProt P0DMS8); test: Displacement of [3H]NECA from human Adenosine A3 receptor expressed in HeLa cells at 1 uM after 180 mins
T2 sequence (whole entry): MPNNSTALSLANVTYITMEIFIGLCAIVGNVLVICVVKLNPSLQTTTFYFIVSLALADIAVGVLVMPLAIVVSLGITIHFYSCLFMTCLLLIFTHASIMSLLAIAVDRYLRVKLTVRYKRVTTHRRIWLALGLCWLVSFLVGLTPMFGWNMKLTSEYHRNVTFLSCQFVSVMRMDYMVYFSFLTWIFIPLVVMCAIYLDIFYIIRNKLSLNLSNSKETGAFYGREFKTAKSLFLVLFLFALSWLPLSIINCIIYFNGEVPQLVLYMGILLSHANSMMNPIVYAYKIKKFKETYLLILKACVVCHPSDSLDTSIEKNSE

[4] = biological target: T3, Adenosine receptor A2b (Homo sapiens) (UniProt P29275); test: Displacement of [3H]DPCPX from human Adenosine A2B receptor expressed in HEK293 cells at 1 uM after 30 mins; format: cell-based
T3 sequence (whole entry): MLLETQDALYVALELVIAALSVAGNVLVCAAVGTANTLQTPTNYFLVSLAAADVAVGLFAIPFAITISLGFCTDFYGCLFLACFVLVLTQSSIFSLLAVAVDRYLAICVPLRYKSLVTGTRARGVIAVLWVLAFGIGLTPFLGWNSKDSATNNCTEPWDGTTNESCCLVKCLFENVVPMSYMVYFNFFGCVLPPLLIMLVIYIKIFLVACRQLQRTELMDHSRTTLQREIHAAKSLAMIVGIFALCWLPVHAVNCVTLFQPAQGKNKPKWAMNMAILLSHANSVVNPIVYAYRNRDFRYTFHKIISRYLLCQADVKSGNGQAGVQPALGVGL
Summary of the method: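 Membranes from HEK-293 cells expressing human A2B were labelled with 35 nM [3H]DPCPX, with non-specific binding defined by 400 µM NECA, and incubated at 25 °C for 30 min.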

Adenosine receptor A2b = biological target: T4, Adenosine receptor A2b (Homo sapiens, UniProt P29275); test: Displacement of [3H]DPCPX from human Adenosine A2B receptor expressed in HEK293 cells after 30 mins; format: cell-based
T4 sequence (P29275 whole entry): T3 sequence (whole entry)

CC1=C(C(=O)OC(C)C)C(c2ccco2)NC(=O)N1 (centres undefined)
Activity [1]: 20% | Activity [2]: 30% | Activity [3]: 1%

CC1=C(C(=O)OC(C)C)C(c2cccs2)NC(=O)N1 (centres undefined)
Activity [1]: 37% | Activity [2]: 19% | Activity [4]: 44% | Activity [3]: 14%

CC1=C(C(=O)OC(C)C)C(c2ccoc2)NC(=O)N1 (centres undefined)
Activity [1]: 25% | Activity [2]: 26% | Activity [3]: 3%

CC1=C(C(=O)OC(C)C)C(c2ccsc2)NC(=O)N1 (centres undefined)
Activity [1]: 26% | Activity [2]: 25% | Activity [3]: 1%

CCOC(=O)C1=C(C)NC(=O)NC1c1ccco1 (centres undefined)
Activity [1]: 18% | Activity [2]: 41% | Activity [3]: 2%

CCOC(=O)C1=C(C)NC(=O)NC1c1cccs1 (centres undefined)
Activity [1]: 1% | Activity [2]: 33% | Activity [4]: 44% | Activity [3]: 1%

CCOC(=O)C1=C(C)NC(=O)NC1c1ccoc1 (centres undefined)
Activity [1]: 21% | Activity [2]: 39% | Activity [3]: 1%

CCOC(=O)C1=C(C)NC(=O)NC1c1ccsc1 (centres undefined)
Activity [1]: 22% | Activity [2]: 39% | Activity [3]: 24%

CC1=C(C(=O)OC(C)C)C(c2ccoc2)n2ccnc2N1 (racemic)
Activity [1]: 1% | Activity [2]: 4% | Ki (Adenosine receptor A2b): 277 nM | Activity [3]: 10%

CC1=C(C(=O)OC(C)C)C(c2ccsc2)n2ncnc2N1 (racemic)
Activity [1]: 3% | Activity [2]: 2% | Ki (Adenosine receptor A2b): 817 nM | Activity [3]: 5%

CCOC(=O)C1=C(C)Nc2nc3ccccc3n2C1c1ccco1 (racemic)
Activity [1]: 5% | Activity [2]: 14% | Ki (Adenosine receptor A2b): 12 nM | Activity [3]: 1%

CC1=C(C(=O)OC(C)C)C(c2ccoc2)n2ncnc2N1 (racemic)
Activity [1]: 2% | Activity [2]: 2% | Ki (Adenosine receptor A2b): 350 nM | Activity [3]: 20%

CC1=C(C(=O)OC(C)C)C(c2ccsc2)n2ccnc2N1 (racemic)
Activity [1]: 3% | Activity [2]: 1% | Ki (Adenosine receptor A2b): 847 nM | Activity [3]: 1%

CC1=C(C(=O)OC(C)C)C(c2cccs2)n2c(nc3ccccc32)N1 (racemic)
Activity [1]: 1% | Activity [2]: 17% | Ki (Adenosine receptor A2b): 371 nM | Activity [3]: 3%

CC1=C(C(=O)OC(C)C)C(c2ccco2)n2ccnc2N1 (racemic)
Activity [1]: 3% | Activity [2]: 4% | Ki (Adenosine receptor A2b): 85.6 nM | Activity [3]: 2%

CCOC(=O)C1=C(C)NC(=O)CC1c1ccco1 (racemic)
Activity [1]: 22% | Activity [2]: 13% | Ki (Adenosine receptor A2b): 2540 nM | Activity [3]: 24%

CCOC(=O)C1=C(C)Nc2nc3ccccc3n2C1c1ccoc1 (racemic)
Activity [1]: 7% | Activity [2]: 11% | Ki (Adenosine receptor A2b): 20.6 nM | Activity [3]: 1%

CCOC(=O)C1=C(C)Nc2nc3ccccc3n2C1c1ccsc1 (racemic)
Activity [1]: 3% | Activity [2]: 10% | Ki (Adenosine receptor A2b): 29.7 nM | Activity [3]: 2%

CCOC(=O)C1=C(C)Nc2nc3ccccc3n2C1c1cccs1 (racemic)
Activity [1]: 8% | Activity [2]: 16% | Ki (Adenosine receptor A2b): 485 nM | Activity [3]: 1%

CC1=C(C(=O)OC(C)C)C(c2cccs2)n2ccnc2N1 (racemic)
Activity [1]: 3% | Activity [2]: 3% | Ki (Adenosine receptor A2b): 728 nM | Activity [3]: 5%

CC1=C(C(=O)OC(C)C)C(c2ccoc2)n2c(nc3ccccc32)N1 (racemic)
Activity [1]: 12% | Activity [2]: 22% | Ki (Adenosine receptor A2b): 11.4 nM | Activity [3]: 2%

CCOC(=O)C1=C(C)Nc2nccn2C1c1ccco1 (racemic)
Activity [1]: 2% | Activity [2]: 5% | Ki (Adenosine receptor A2b): 108 nM | Activity [3]: 6%

CC1=C(C(=O)OC(C)C)C(c2ccsc2)n2c(nc3ccccc32)N1 (racemic)
Activity [1]: 11% | Activity [2]: 3% | Ki (Adenosine receptor A2b): 29.3 nM | Activity [3]: 21%

CCOC(=O)C1=C(C)Nc2ncnn2C1c1ccoc1 (racemic)
Activity [1]: 2% | Activity [2]: 1% | Ki (Adenosine receptor A2b): 602 nM | Activity [3]: 4%

CCOC(=O)C1=C(C)Nc2ncnn2C1c1ccsc1 (racemic)
Activity [1]: 3% | Activity [2]: 21% | Ki (Adenosine receptor A2b): 699 nM | Activity [3]: 2%

CC1=C(C(=O)OC(C)C)C(c2ccco2)CC(=O)N1 (racemic)
Activity [1]: 14% | Activity [2]: 14% | Activity [4]: 15% | Activity [3]: 31%

CC1=C(C(=O)OC(C)C)C(c2cccs2)CC(=O)N1 (racemic)
Activity [1]: 2% | Activity [2]: 1% | Activity [4]: 3% | Activity [3]: 22%

CC1=C(C(=O)OC(C)C)C(c2cccs2)n2ncnc2N1 (racemic)
Activity [1]: 1% | Activity [2]: 1% | Activity [4]: 1% | Activity [3]: 3%

CC1=C(C(=O)OC(C)C)C(c2ccoc2)CC(=O)N1 (racemic)
Activity [1]: 23% | Activity [2]: 25% | Activity [4]: 20% | Activity [3]: 24%

CC1=C(C(=O)OC(C)C)C(c2ccsc2)CC(=O)N1 (racemic)
Activity [1]: 4% | Activity [2]: 3% | Activity [4]: 21% | Activity [3]: 20%

CCN1CC2=C(C1=O)C(c1ccco1)NC(=O)N2 (racemic)
Activity [1]: 7% | Activity [2]: 7% | Activity [4]: 17% | Activity [3]: 20%

CCN1CC2=C(C1=O)C(c1cccs1)NC(=O)N2 (racemic)
Activity [1]: 12% | Activity [2]: 2% | Activity [4]: 28% | Activity [3]: 21%

CCN1CC2=C(C1=O)C(c1ccoc1)NC(=O)N2 (racemic)
Activity [1]: 16% | Activity [2]: 13% | Activity [4]: 35% | Activity [3]: 17%

CCN1CC2=C(C1=O)C(c1ccsc1)NC(=O)N2 (racemic)
Activity [1]: 27% | Activity [2]: 17% | Activity [4]: 18% | Activity [3]: 31%

CCOC(=O)C1=C(C)NC(=O)CC1c1cccs1 (racemic)
Activity [1]: 16% | Activity [2]: 11% | Activity [4]: 18% | Activity [3]: 21%

CCOC(=O)C1=C(C)NC(=O)CC1c1ccoc1 (racemic)
Activity [1]: 9% | Activity [2]: 8% | Activity [4]: 14% | Activity [3]: 15%

CCOC(=O)C1=C(C)NC(=O)CC1c1ccsc1 (racemic)
Activity [1]: 1% | Activity [2]: 4% | Activity [4]: 12% | Activity [3]: 13%

CCOC(=O)C1=C(C)Nc2nccn2C1c1ccoc1 (racemic)
Activity [1]: 2% | Activity [2]: 1% | Activity [4]: 12% | Activity [3]: 3%

CCOC(=O)C1=C(C)Nc2nccn2C1c1ccsc1 (racemic)
Activity [1]: 1% | Activity [2]: 3% | Activity [4]: 10% | Activity [3]: 2%

CCOC(=O)C1=C(C)Nc2ncnn2C1c1ccco1 (racemic)
Activity [1]: 15% | Activity [2]: 20% | Activity [4]: 3% | Activity [3]: 4%

CCOC(=O)C1=C(C)Nc2ncnn2C1c1cccs1 (racemic)
Activity [1]: 1% | Activity [2]: 2% | Activity [4]: 15% | Activity [3]: 15%

O=C1NC2=C(C(=O)OC2)C(c2ccco2)N1 (racemic)
Activity [1]: 3% | Activity [2]: 2% | Activity [4]: 2% | Activity [3]: 3%

O=C1NC2=C(C(=O)OC2)C(c2cccs2)N1 (racemic)
Activity [1]: 1% | Activity [2]: 1% | Activity [4]: 10% | Activity [3]: 1%

O=C1NC2=C(C(=O)OC2)C(c2ccoc2)N1 (racemic)
Activity [1]: 9% | Activity [2]: 3% | Activity [4]: 9% | Activity [3]: 1%

O=C1NC2=C(C(=O)OC2)C(c2ccsc2)N1 (racemic)
Activity [1]: 13% | Activity [2]: 3% | Activity [4]: 8% | Activity [3]: 2%
